Results published in ChEMBL document CHEMBL1137766, “Synthesis and biological evaluation of 3,4,6-triaryl-2-pyranones as a potential new class of anti-breast cancer agents” (Bioorg Med Chem, 2009).
The source made the active and inactive calls. The rule behind the calls is not given here.

Assays:
MDA-MB-231 [1] = assay: Antiproliferative activity against human estrogen receptor deficient MDA-MB-231 cells after 48 hrs by MTT assay; assay type: functional, cell-based; conditions: MDA-MB-231, 48 h
In short: (§1)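 MTT reduction: 1 × 10⁴ cells/well seeded in DMEM with 10% FBS, incubated 24 h at 37 °C in CO₂. Compounds diluted in culture medium and applied for 48 h. MTT (5 mg/mL stock) added for 4 h, formazan dissolved in DMSO, absorbance read at 540 nm. IC50 taken from growth inhibition. Vehicle control 0.001% DMSO.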

MCF7 [2] = assay: Antiproliferative activity against human MCF7 cells expressing estrogen receptor after 48 hrs by MTT assay; assay type: functional, cell-based; conditions: MCF7, 48 h; in short: as §1
Vero = assay: Cytotoxicity against african green monkey Vero cells after 48 hrs by MTT assay; assay type: cell-based; conditions: chlorocebus sabaeus
[3] = Cytotoxicity against osteoblasts after 48 hrs by MTT assay; assay type: cell-based; conditions: osteoblast
MDA-MB-231 [4] = assay: Induction of apoptosis in human MDA-MB-231 cells assessed as DNA fragmentation at 10 uM after 24 hrs by ELISA; assay type: functional, cell-based
In short: (§2)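 BrdU-labelled cells incubated with compound for 24 h. Cells lysed 30 min at rt and spun at 250g for 10 min. Supernatant captured on adsorbed anti-DNA antibody, fixed by microwave 5 min, then probed 90 min with peroxidase anti-BrdU; OD read at 370 nm. Kit positive and negative controls used. Duplicates from two independent experiments.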

[5] = biological target: Estrogen receptor beta (Homo sapiens) (UniProt Q92731); assay: Transactivation of ERbeta expressed in african green monkey COS7 cells at 5 uM after 24 hrs by luciferase reporter gene assay; assay type: cell-based; conditions: COS-7
Chain of Estrogen receptor beta (Homo sapiens) (Q92731 whole entry, the tested form may be a part): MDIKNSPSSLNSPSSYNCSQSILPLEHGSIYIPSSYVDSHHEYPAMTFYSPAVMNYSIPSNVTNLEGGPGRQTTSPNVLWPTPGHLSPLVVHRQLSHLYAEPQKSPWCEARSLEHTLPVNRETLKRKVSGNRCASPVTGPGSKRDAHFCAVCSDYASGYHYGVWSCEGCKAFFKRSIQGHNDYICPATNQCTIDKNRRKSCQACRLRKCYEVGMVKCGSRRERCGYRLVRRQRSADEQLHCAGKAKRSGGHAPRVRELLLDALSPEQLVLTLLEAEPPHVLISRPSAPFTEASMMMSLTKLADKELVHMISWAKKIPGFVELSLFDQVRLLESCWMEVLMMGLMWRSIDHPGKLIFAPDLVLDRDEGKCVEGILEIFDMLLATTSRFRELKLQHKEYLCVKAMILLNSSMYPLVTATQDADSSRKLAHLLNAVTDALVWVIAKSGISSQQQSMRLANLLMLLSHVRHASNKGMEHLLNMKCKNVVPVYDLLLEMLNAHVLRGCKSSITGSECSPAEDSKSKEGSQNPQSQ
In short: (§3)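 Cos-7 cells, 40,000 per well, seeded 24 h before co-transfection with 200 ng pGL3-Gal4Tk-Luc reporter plus ERα or ERβ expression plasmid and pRL-CMV. Compounds given, then cells harvested 24 h post-transfection for dual-luciferase assay. Firefly signal normalised to Renilla and GFP, expressed as fold over VP-16 control. Mean ± SD of three independent experiments.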

MCF7 [6] = assay: Induction of apoptosis in human MCF7 cells assessed as caspase induction at 20 uM after 24 hrs by fluorescence assay; assay type: functional, cell-based
In short: (§4)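 Caspase kit covering caspases 2, 3, 6, 7, 8, 9 and 10. MCF-7 cells serum-deprived 4 h, then treated with compound for 24 h at various concentrations. DEVD-rhodamine-110 substrate added; released rhodamine-110 fluorescence read at 560 nm. Camptothecin-treated U937 cells served as positive control. Duplicates from two independent experiments.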

MDA-MB-231 [7] = assay: Induction of apoptosis in human MDA-MB-231 cells assessed as DNA fragmentation at 20 uM after 24 hrs by ELISA; assay type: functional, cell-based; in short: as §2
MDA-MB-231 [8] = assay: Induction of apoptosis in human MDA-MB-231 cells assessed as caspase induction at 40 uM after 24 hrs by fluorescence assay; assay type: functional, cell-based
MCF7 [9] = assay: Induction of apoptosis in human MCF7 cells assessed as DNA fragmentation at 20 uM after 24 hrs by ELISA; assay type: functional, cell-based; in short: as §2
MDA-MB-231 [10] = assay: Induction of apoptosis in human MDA-MB-231 cells assessed as morphological changes at 10 uM after 18 hrs using Hoechst 33342 staining by fluorescent microscopy; assay type: functional, cell-based
In short: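 10,000 cells seeded on 18-mm coverslips and grown 24 h. Medium replaced, then cells treated with 10 µM compound for 18 h. Stained with Hoechst 33342 0.5 µg/ml in 4% paraformaldehyde for 30 min at 37 °C. Random fields imaged by fluorescence microscopy; viable versus apoptotic cells judged qualitatively by fluorescence and nuclear fragmentation.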

[11] = biological target: T1, Estrogen receptor (Homo sapiens) (UniProt P03372); assay: Transactivation of ERalpha expressed in african green monkey COS7 cells at 5 uM after 24 hrs by luciferase reporter gene assay; assay type: cell-based; conditions: COS-7; in short: as §3
T1 sequence (whole entry): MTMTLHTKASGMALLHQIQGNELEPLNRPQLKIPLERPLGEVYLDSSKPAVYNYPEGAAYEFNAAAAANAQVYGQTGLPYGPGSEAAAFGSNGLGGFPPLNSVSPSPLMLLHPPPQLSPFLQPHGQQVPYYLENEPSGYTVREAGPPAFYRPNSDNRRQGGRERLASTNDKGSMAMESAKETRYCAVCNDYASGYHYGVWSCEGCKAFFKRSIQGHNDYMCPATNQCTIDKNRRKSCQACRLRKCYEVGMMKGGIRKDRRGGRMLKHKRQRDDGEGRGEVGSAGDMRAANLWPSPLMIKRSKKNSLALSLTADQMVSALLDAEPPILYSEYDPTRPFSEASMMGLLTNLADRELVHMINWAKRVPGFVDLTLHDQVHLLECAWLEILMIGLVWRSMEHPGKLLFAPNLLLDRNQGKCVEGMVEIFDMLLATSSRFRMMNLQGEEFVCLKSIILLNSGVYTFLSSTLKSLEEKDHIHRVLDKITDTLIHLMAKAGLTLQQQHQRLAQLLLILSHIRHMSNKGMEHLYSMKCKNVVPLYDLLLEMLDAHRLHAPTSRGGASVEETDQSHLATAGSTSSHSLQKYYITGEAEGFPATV

MDA-MB-231 [12] = assay: Induction of apoptosis in human MDA-MB-231 cells assessed as caspase induction at 20 uM after 24 hrs by fluorescence assay; assay type: functional, cell-based
[13] = biological target: T2, Prostaglandin G/H synthase 2 (Homo sapiens, UniProt P35354)
T2 sequence (P35354 whole entry): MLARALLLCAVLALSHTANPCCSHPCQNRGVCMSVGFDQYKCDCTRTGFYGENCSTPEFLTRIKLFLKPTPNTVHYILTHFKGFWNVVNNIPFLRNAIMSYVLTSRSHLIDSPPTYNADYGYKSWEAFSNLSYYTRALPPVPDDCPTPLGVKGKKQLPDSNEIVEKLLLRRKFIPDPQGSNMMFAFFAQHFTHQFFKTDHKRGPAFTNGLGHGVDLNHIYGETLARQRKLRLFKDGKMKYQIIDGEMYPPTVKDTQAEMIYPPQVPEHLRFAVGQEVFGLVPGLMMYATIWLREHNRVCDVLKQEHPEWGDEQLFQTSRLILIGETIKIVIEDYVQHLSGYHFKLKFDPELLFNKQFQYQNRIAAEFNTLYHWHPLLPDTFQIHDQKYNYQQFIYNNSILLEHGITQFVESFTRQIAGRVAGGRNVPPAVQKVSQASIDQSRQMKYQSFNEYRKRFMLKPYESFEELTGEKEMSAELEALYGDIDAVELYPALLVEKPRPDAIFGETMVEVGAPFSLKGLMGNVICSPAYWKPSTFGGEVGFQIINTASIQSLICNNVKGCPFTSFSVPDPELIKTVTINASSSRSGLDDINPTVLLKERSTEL

MCF7 [14] = assay: Induction of apoptosis in human MCF7 cells assessed as DNA fragmentation at 10 uM after 24 hrs by ELISA; assay type: functional, cell-based; in short: as §2
MCF7 [15] = assay: Induction of apoptosis in human MCF7 cells assessed as caspase induction at 40 uM after 24 hrs by fluorescence assay; assay type: functional, cell-based; in short: as §4

SMILES	IC50 (MDA-MB-231 [1]) [µM]	IC50 (MCF7 [2]) [µM]	Activity (Vero)	Activity [3]	also measured
COc1ccc(-c2cc(-c3ccccc3)oc(=O)c2-c2ccc(O)cc2)cc1	> 100	> 50	–	–	–
O=c1oc(-c2ccc(O)cc2)cc(-c2ccccc2)c1-c1ccccc1	13	21	Toxic	Toxic	–
CC/C(=C(\c1ccccc1)c1ccc(OCCN(C)C)cc1)c1ccccc1 [TAMOXIFEN]	20	10	–	–	–
O=c1oc(-c2ccc(O)cc2)cc(-c2ccc(O)cc2)c1-c1ccccc1	26	14	Non-toxic	Non-toxic	Activity (MDA-MB-231 [4]): Active; Activity [5]: inactive; Activity (MCF7 [6]): Active; Activity (MDA-MB-231 [7]): Active; Activity (MDA-MB-231 [8]): inactive; Activity (MCF7 [9]): Active; Activity (MDA-MB-231 [10]): Active; Activity [11]: inactive; Activity (MDA-MB-231 [12]): inactive
COc1ccc(-c2cc(-c3ccccc3)c(-c3ccc(S(C)(=O)=O)cc3)c(=O)o2)cc1	–	–	–	–	IC50 [13]: 0.02 µM
O=c1oc(-c2ccccc2)cc(-c2ccc(OCCN3CCCCC3)cc2)c1-c1ccccc1	11	26	Toxic	Toxic	–
O=c1oc(-c2ccccc2)cc(-c2ccc(OCCN3CCCC3)cc2)c1-c1ccccc1	9	14	Toxic	Toxic	–
O=c1oc(-c2ccc(OCCN3CCCC3)cc2)cc(-c2ccccc2)c1-c1ccccc1	34	25	Toxic	Toxic	–
O=c1oc(-c2ccccc2)cc(-c2ccccc2)c1-c1ccc(OCCN2CCCCC2)cc1	> 100	> 50	–	–	–
COc1ccc(-c2cc(-c3ccccc3)oc(=O)c2-c2ccc(OCCN3CCCCC3)cc2)cc1	12	16	Toxic	Toxic	–
O=c1oc(-c2ccc(O)cc2)cc(-c2ccccc2)c1-c1ccc(O)cc1	> 100	26	–	–	–
O=c1oc(-c2ccc(OCCN3CCCCC3)cc2)cc(-c2ccccc2)c1-c1ccccc1	> 100	24	–	–	–
O=c1oc(-c2ccccc2)cc(-c2ccc(O)cc2)c1-c1ccccc1	> 100	38	–	–	–
O=c1oc(-c2ccccc2)cc(-c2ccccc2)c1-c1ccc(OCCN2CCCC2)cc1	> 100	23	–	–	–
COc1ccc(-c2cc(-c3ccccc3)c(-c3ccc(O)cc3)c(=O)o2)cc1	17	14	Non-toxic	Non-toxic	Activity [5]: inactive; Activity (MCF7 [6]): Active; Activity (MDA-MB-231 [8]): inactive; Activity (MCF7 [9]): inactive; Activity (MDA-MB-231 [10]): Active; Activity [11]: inactive; Activity (MCF7 [14]): inactive; Activity (MDA-MB-231 [12]): inactive
O=c1oc(-c2ccccc2)cc(-c2ccc(O)cc2)c1-c1ccc(O)cc1	27	24	Non-toxic	Non-toxic	Activity [5]: inactive; Activity (MCF7 [6]): Active; Activity (MDA-MB-231 [7]): Active; Activity (MDA-MB-231 [8]): inactive; Activity (MCF7 [9]): Active; Activity (MDA-MB-231 [10]): Active; Activity [11]: inactive; Activity (MCF7 [14]): Active; Activity (MDA-MB-231 [12]): inactive
O=c1oc(-c2ccccc2)cc(-c2ccccc2)c1-c1ccc(O)cc1	38	25	Non-toxic	Non-toxic	Activity [5]: inactive; Activity (MCF7 [9]): inactive; Activity (MDA-MB-231 [10]): Active; Activity (MCF7 [15]): Active; Activity [11]: inactive; Activity (MCF7 [14]): inactive
